“Also recorded” adds a separate entry of the source.
What was measured:
Format in all cases: biochemical
[1] = target: T1, human liver CE, hCE1 (CES1) (Homo sapiens, UniProt P23141); test: Inhibition of hCE1 hydrolysis of 3; details: for Ki: read-out: hCE1 Ki ± SE, substrate 3 (o-nitrophenyl acetate); for inhibition of hCE1 (in words): substrate 3
T1 sequence (P23141 18-567): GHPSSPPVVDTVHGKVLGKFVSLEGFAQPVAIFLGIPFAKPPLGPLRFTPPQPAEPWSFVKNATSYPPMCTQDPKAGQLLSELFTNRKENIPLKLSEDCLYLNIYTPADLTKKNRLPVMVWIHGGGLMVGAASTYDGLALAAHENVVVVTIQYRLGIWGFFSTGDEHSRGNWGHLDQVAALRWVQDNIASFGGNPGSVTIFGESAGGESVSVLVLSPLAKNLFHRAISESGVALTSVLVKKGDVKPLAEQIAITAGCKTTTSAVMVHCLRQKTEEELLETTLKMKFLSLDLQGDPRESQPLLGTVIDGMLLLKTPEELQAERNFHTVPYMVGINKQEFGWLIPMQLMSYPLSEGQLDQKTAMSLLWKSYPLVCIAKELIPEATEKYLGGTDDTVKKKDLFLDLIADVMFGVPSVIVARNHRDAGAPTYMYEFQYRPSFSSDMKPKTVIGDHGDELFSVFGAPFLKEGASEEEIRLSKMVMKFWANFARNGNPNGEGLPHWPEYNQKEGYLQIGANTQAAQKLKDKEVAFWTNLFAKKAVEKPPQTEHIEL

[2] = target: T2, human intestinal CE (hiCE, CES2) (Homo sapiens, UniProt O00748)
T2 sequence (O00748 27-559): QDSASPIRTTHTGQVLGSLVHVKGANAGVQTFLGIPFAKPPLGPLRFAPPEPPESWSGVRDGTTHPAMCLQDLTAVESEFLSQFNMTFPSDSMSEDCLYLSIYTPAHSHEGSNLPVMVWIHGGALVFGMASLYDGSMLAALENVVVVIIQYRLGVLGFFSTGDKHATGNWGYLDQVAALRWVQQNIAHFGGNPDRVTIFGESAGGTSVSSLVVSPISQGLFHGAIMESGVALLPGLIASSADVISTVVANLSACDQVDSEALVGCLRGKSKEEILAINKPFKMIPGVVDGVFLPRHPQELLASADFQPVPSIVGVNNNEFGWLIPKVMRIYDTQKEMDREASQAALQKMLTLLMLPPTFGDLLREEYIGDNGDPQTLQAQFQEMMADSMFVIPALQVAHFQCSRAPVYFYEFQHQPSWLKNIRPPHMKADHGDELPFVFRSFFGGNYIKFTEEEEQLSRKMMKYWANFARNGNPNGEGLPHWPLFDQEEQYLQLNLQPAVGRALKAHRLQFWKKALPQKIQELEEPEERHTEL

hiCE = target: T3, hiCE (Homo sapiens, UniProt O00748); test: Inhibition of the metabolism of heroin and cocaine; details: data not shown; Hatfield et al, manuscript in preparation
T3 sequence (O00748 27-559): T2 sequence (O00748 27-559)

hAChE = hAChE (Homo sapiens, UniProt P22303); test: Inhibition of acetylcholinesterase, acetylthiocholine substrate; details: data not shown
hAChE, sequence (P22303 32-614): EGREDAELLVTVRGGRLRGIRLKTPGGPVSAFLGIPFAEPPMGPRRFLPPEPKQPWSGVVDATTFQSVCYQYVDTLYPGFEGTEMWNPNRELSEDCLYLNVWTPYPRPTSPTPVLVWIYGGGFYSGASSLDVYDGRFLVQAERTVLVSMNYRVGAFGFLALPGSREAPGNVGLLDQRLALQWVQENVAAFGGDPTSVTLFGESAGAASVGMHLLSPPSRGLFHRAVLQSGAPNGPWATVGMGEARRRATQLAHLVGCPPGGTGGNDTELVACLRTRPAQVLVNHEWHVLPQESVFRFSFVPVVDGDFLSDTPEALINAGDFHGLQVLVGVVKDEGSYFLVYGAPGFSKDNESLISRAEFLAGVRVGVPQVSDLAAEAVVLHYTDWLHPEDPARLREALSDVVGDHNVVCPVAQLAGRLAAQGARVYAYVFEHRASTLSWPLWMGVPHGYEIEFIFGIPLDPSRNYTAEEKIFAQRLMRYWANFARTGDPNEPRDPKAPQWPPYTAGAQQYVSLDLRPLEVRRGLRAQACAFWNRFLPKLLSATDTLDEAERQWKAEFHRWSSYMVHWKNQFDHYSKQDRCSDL
Outline: (§1)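 Purified human AChE and BChE were obtained commercially. Test compounds were dissolved in DMSO (stock typically 10mM) immediately before analysis. Inhibition was measured by the previously reported method, with acetylthiocholine as substrate for hAChE and butyrylthiocholine for hBChE.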

hBChE = hBChE (Homo sapiens, UniProt P06276); test: Inhibition of butyrylcholinesterase, butyrylthiocholine substrate; details: data not shown
hBChE, sequence (P06276 29-602): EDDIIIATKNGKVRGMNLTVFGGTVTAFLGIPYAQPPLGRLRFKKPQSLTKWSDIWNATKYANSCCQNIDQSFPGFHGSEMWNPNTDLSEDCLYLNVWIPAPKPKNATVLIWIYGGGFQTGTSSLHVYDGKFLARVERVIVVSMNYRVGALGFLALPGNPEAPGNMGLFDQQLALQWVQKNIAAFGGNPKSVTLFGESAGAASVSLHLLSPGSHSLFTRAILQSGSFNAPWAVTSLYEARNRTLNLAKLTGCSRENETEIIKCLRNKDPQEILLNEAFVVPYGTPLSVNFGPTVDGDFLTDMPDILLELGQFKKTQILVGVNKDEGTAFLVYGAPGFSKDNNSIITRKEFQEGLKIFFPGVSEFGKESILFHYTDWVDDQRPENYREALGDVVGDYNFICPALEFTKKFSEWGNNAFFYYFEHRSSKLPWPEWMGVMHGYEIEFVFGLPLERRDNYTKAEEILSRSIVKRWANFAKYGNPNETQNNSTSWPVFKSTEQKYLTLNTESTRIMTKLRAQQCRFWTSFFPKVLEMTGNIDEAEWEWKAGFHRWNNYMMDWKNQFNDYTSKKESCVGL
Outline: as §1

| Compound | inhibition of hCE1 (in words) [1] | inhibition of hAChE (in words) (hAChE) | inhibition of hiCE (in words) ([2]; substrate 3) | inhibition of hBChE (in words) (hBChE) | also measured |
| --- | --- | --- | --- | --- | --- |
| 4,6-dimethyl-N1,N3- diphenylbenzene-1,3- disulfonamide [compound 4] | – | – | – | – | Ki [1]: > 100 µM |
| O=S(=O)(Nc1ccc(NS(=O)(=O)c2ccc(Cl)cc2)cc1)c1ccc(Cl)cc1 [compound 11, N,N'-(1,4-phenylene)bis(4-chlorobenzenesulfonamide)] | weak activity | – | – | – | fold more potent against hiCE than hCE1 ([2]; ratio of Ki values hCE1 vs hiCE, substrate 3): over 250 fold |
| O=S(=O)(Nc1ccc(NS(=O)(=O)c2cccc(Br)c2)cc1)c1cccc(Br)c1 [compound 18, N,N'-(1,4-phenylene)bis(3-bromobenzenesulfonamide)] | – | – | – | – | inhibition of the metabolism of heroin and cocaine (in words) (hiCE): can also inhibit the metabolism of heroin and cocaine |
| O=S(=O)(Nc1ccc(NS(=O)(=O)c2cc(Cl)c(Cl)cc2Cl)cc1)c1cc(Cl)c(Cl)cc1Cl [compound 28, N,N'-(1,4-phenylene)bis(2,4,5-trichlorobenzenesulfonamide)] | inactive | inactive | did not inhibit the enzyme; also recorded: loss of biological activity; also recorded: do not inhibit hiCE; also recorded: inactive | inactive | – |
| O=C(O)c1ccc(S(=O)(=O)Nc2ccc(NS(=O)(=O)c3ccc(F)cc3)cc2)cc1 [compound 39, 4-(N-(4-(4-fluorophenylsulfonamido)phenyl)sulfamoyl) benzoic acid] | inactive | inactive | did not inhibit the enzyme; also recorded: do not inhibit hiCE; also recorded: inactive | inactive | – |
| CNC(=O)c1ccc(S(=O)(=O)Nc2ccc(NS(=O)(=O)c3ccc(F)cc3)cc2)cc1 [compound 41, 4-(N-(4-(4-fluorophenylsulfonamido)phenyl)sulfamoyl)-N-methyl benzamide] | inactive | inactive | did not inhibit the enzyme; also recorded: do not inhibit hiCE; also recorded: inactive | inactive | – |
| O=S(=O)(Nc1c(F)c(F)c(NS(=O)(=O)c2ccc(Br)cc2)c(F)c1F)c1ccc(Br)cc1 [compound 54, N,N'-(2,3,5,6-tetrafluoro-1,4-phenylene) bis(4-bromobenzenesulfonamide)] | – | – | – | – | inhibition of the metabolism of heroin and cocaine (in words) (hiCE): can also inhibit the metabolism of heroin and cocaine |
| O=S(=O)(Nc1ccc2c(c1)Cc1cc(NS(=O)(=O)c3ccccc3)ccc1-2)c1ccccc1 [compound 56] | – | – | – | – | fold more potent at inhibiting hiCE than compound 8 ([2]; comparison of inhibition constants of 8 and 56): ~11 fold |
| N,N'-(1,4-phenylene)bis(4-fluoro-2-methyl benzene sulfonamide) [compound 36] | – | – | – | – | Ki [1]: > 100 µM; Ki ([2]; read-out: hiCE Ki ± SE, substrate 3 (o-nitrophenyl acetate)): 0.273 ± 0.033 µM |

— paper PMC2780016 (Journal of medicinal chemistry, 2009)
